Screening results (PubChem BioAssay)
Granule exo inh: blocks lytic granule exocytosis. inhibition, % at 10 µM. 360,000 compounds, 0.66% hits. TALL-104 LAMP-1 surface exposure, flow cytometry; cells stimulated with thapsigargin and PMA;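 active = inhibition above about 55%, limit read from the data; inconclusive = no clear call, values can overlap the other calls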
ABCB6 inh MLPCN: inhibitors of human ABC transporter ABCB6 | Q9NP58 | K562-ABCB6 porphyrin accumulation, flow cytometry, 1 h; stronger effect = lower value | fluorescence ratio to DMSO, % at 10 µM | 360,000 compounds, 0.19% hits | AID 602162;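 active = fluorescence ratio to DMSO below 75%, the collection mean minus 3 SD; inconclusive = too few cells collected in the well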;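 note: signal is porphyrin accumulated inside mitochondria; lower ratio means ABCB6 inhibition with less porphyrin fluorescence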
ATG4B inhibitor: ATG4B (human) cysteine protease inhibition | Q9Y4P1 | ATG4B cleavage of LC3-PLA2, NBD-HPC fluorescence, 1 h | inhibition, % at 8.33 µM | 340,000 compounds, 0.51% hits; in the data active = inhibition above about 40%
Myeloid diff 2: compounds promoting myeloid differentiation; calls only at 10 µM; ER-HoxA9 myeloid progenitors, lysozyme-GFP differentiation, flow cytometry; 360,000 compounds, 1% hits;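 active = normalized GFP-positive differentiation at or above the plate's own cutoff, the solvent-only control mean plus 3 SD; inconclusive = no clear call, values can overlap the other calls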;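 note: cells exposed to compound for four days before flow analysis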
NRP1-CendR mod: alters CendR peptide binding to human NRP-1; inhibition, % at 25 µM; O14786; FAM-RPARPAR peptide binding to NRP-1, fluorescence polarization; AID 602438; 360,000 compounds, 0.85% hits;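 active = inhibition or corrected inhibition above about 18%, plus a signal ratio from 0.5 to 1.5, limit read from the data, passing the limit was not always enough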
Target sequence (O14786 whole entry, looked up): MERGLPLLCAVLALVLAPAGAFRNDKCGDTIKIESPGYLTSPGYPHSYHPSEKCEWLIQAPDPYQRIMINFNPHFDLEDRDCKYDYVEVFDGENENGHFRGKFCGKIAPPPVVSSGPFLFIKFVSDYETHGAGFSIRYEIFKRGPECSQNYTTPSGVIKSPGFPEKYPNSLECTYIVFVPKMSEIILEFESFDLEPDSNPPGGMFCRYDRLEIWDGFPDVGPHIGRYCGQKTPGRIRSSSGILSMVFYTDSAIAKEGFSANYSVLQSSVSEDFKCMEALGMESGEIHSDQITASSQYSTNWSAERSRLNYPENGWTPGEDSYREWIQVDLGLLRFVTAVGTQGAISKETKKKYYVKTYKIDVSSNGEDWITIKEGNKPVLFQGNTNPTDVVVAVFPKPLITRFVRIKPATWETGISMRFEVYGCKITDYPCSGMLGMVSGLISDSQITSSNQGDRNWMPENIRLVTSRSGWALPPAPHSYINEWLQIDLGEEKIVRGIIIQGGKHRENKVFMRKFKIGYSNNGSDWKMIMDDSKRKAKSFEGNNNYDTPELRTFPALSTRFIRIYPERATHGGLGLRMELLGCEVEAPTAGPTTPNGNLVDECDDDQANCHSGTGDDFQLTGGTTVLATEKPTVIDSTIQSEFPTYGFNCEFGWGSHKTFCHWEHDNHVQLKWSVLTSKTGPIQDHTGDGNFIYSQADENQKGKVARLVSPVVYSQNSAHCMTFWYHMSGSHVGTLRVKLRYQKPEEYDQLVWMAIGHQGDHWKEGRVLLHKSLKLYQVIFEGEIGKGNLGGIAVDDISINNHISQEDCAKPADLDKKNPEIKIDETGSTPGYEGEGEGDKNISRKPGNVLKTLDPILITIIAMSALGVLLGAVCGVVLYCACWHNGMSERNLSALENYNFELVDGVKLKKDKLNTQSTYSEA
Arrestin-AP2 inh: blocks beta-arrestin peptide binding to AP2 adaptin; FITC-arrestin peptide / GST-AP2 beads, flow cytometry; AP2 beta2 appendage carries R879A mutation; inhibition, % at 10 µM; 340,000 compounds, 0.31% hits; AID 504490;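 active = inhibition above a set limit, near 3 SD of compounds lacking own fluorescence, cut at about 54% in these data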
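System: GST-AP2 R879A bound to glutathione beads, E. coli-expressed. Also added: 50 nM FITC-arrestin peptide. Schedule: compound with beads 12 min RT, then probe 1 h RT. Signal: bead flow cytometry, FITC channel. Read-out basis: percent response.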
Each line names hits and unclear results; the compound was inactive in the other large screens. Shown are actives, neighbours in structure and some others; about 3.3% of the full set was active somewhere.

COc1ccc(OC)c(C2=NOC(C(=O)Nc3cccc(C(C)=O)c3)C2)c1 (stereo unspecified)	Myeloid diff 2 active
O=C(NCc1cccnc1)c1ccc(S(=O)(=O)Nc2ccccc2)cc1	none
O=C(NCCC1=CCCCC1)c1ccc(=O)oc1	NRP1-CendR mod 51
CCCCSC(=S)NC1CCS(=O)(=O)C1 (stereo unspecified)	NRP1-CendR mod 25.1
C#CCOCCOCCOCCNc1nc(N2CCN(C(=O)CCCCCCCCCCNC(=O)[C@H](CO)n3cc(CCCSC)nn3)CC2)nc(N2CCN(C(=O)CCCCCCCCCCNC(=O)[C@H](CO)n3cc(CCCSC)nn3)CC2)n1	ABCB6 inh MLPCN 74
Cc1cc(C(=O)N/N=C/c2ccc([N+](=O)[O-])s2)c2ccccc2n1	Myeloid diff 2 active
COc1ccc(C(=O)N2CCCCCC2)cc1OC1CCN(C(C)=O)CC1	none
Cn1nc(C(F)(F)F)c(/C=N/OC(=O)c2ccccc2)c1Cl	Granule exo inh 57
CCCCCCCCCOC(=O)C1N2C(=O)[C@@H](NC(=O)COc3ccccc3)[C@H]2SC1(C)C (stereo partly specified)	NRP1-CendR mod 22
CCOc1ccc2ccccc2c1C(=O)N1CCN(c2ccccc2)CC1	Myeloid diff 2 active
CCN(CC)CCNC(=O)c1ccc(Sc2ccc(Cl)cc2)c(NC(C)=O)c1	none
CCOC(=O)CC(=O)CSc1nc(-c2ccccc2)cc(-c2ccccc2)c1C#N	Myeloid diff 2 active
CN(CC(=O)Nc1ccccc1C(F)(F)F)C(=O)c1cccc(-n2cccc2)c1	none
CCc1ccc(C2C(C#N)=C(N)SC(N)=C2C#N)cc1	none
C=CCN1C(=O)c2ccc(C(=O)N3CCN(c4ccccc4OC)CC3)cc2C1=O	none
C#CCOCCOCCOCCNc1nc(N2CCN(C(=O)CCCCCCCCCCNC(=O)[C@H](CCCCN)n3cc(CCCC(=O)O)nn3)CC2)nc(N2CCN(C(=O)CCCCCCCCCCNC(=O)[C@H](CCCN=C(N)N)n3cc(C[C@@H](C)CC)nn3)CC2)n1	none
O=C(Cn1c(=O)[nH]c2ccccc2c1=O)Nc1cccnc1	none
CCn1nc(C)c(CN2CCC(n3nccc3NC(=O)Cc3ccccc3)CC2)c1C	NRP1-CendR mod 21
CC(C)=CCNc1ncnc2c1c(C#N)cn2C1OC(CO)C(O)C1O (stereo unspecified)	NRP1-CendR mod 26.2 (no result: Myeloid diff 2)
Cc1cccc(CS(=O)(=O)c2ncc(Cl)c(C(=O)NCc3ccccc3)n2)c1	none
CN1CCCN(S(=O)(=O)c2cccc(C(F)(F)F)c2)c2nc3ccccc3nc21	Myeloid diff 2 active
CCCCN(C(=O)CSc1nnc2ccccn12)c1c(N)n(Cc2ccccc2)c(=O)[nH]c1=O	Myeloid diff 2 active
CN(c1cccc(Cl)c1)S(=O)(=O)c1cccc(C(=O)NCc2ccncc2)c1	NRP1-CendR mod 24
O=C(COc1ccc([N+](=O)[O-])cc1)Nc1ccc2c(c1)nc1n2CCOC1	Myeloid diff 2 active
Cc1ccc(C(=O)Nc2ccccc2C(=O)N2CCCCCC2)cc1	none
CC[n+]1c(/C=C2\Sc3ccccc3N2C)ccc2cccc(C)c21	Granule exo inh 67.5, Myeloid diff 2 inconclusive (no result: ABCB6 inh MLPCN)
O=C1C(NS(=O)(=O)c2ccccc2)=C(N2CCN(c3ccc(F)cc3)CC2)C(=O)c2ccccc21	none
Nc1c(C(=O)NCC2CCCO2)sc2nc3c(c(-c4ccco4)c12)CC/C3=C\c1ccco1 (stereo unspecified)	ATG4B inhibitor 49, Arrestin-AP2 inh 56
C=CC[C@@H](Cc1ccc(F)cc1)C(=O)OC[C@@H]1CCCN1C(=O)[C@@H](CC=C)CC(=O)NCCO	none
CN(C(=O)C1CCC(CNS(=O)(=O)c2cccc3cccnc23)CC1)C1CCCCC1 (stereo unspecified)	none
O=C(COC(=O)c1ccc(F)c([N+](=O)[O-])c1)NC(=O)NCc1ccccc1	NRP1-CendR mod 22.4
O=C(N/N=C/c1cccnc1)c1cc(-c2ccccc2)nc2ccccc12	none
COc1ccc(-c2noc(C(=O)NCc3ccc(F)cc3)n2)cc1OC	NRP1-CendR mod 37
CC(C)C[C@H](NC(=O)c1nc[nH]c1C(=O)N[C@@H](CC(C)C)C(=O)OCc1ccccc1)C(=O)OCc1ccccc1	none
Cc1cc(Cl)ccc1OC(C)C(=O)Nc1cnn(CCCC(=O)O)c1 (stereo unspecified)	none
CCOC(=O)c1c(NC(=O)COc2cccc3c2CCN(C)C3=O)sc2c1CCC2	Myeloid diff 2 active
CCOC(=O)C1=C(Cc2ccc(F)cc2)C(=O)c2ccccc2C1=O	Granule exo inh 100, Myeloid diff 2 active
O=C(CSc1nnc(CNC(=O)c2ccco2)o1)Nc1cccc(F)c1	NRP1-CendR mod 19.4
CCCN(CC(=O)Nc1cc(C)on1)CC(=O)Nc1ccc(F)c(F)c1F	NRP1-CendR mod 22.6
NS(=O)(=O)c1ccc(CCNS(=O)(=O)c2cccc(C(=O)O)c2)cc1	none
Brc1ccc(CSc2nnc3ccccn23)cc1	none
COc1cccc(-c2nnc(Nc3nc4c(F)cccc4s3)o2)c1	NRP1-CendR mod 33
CC(=NNC(=O)c1cccc(S(=O)(=O)N2CCCC2)c1)c1ccccc1	none
c1ccc(CNn2nnc3ccccc32)cc1	NRP1-CendR mod 23.1 (no result: ATG4B inhibitor, Arrestin-AP2 inh)
O=C(NCC1CCCO1)c1ccc(CNS(=O)(=O)c2ccc(F)c(Cl)c2)cc1 (stereo unspecified)	none
Cc1cccc(N(CC(=O)NC2CCCC2)C(=O)CS(=O)CC(=O)Nc2ccc3c(c2)OCO3)c1C (stereo unspecified)	NRP1-CendR mod 28
CCOC(=O)C1CCN(C(=O)COC(=O)CSc2ccc([N+](=O)[O-])cc2)CC1	none
O=S1(=O)CCOC[C@H](Cc2ccccc2)N1Cc1cccc(F)c1	NRP1-CendR mod 35
COc1ccc2c(C)cc(SCC#N)nc2c1	none
C=CCn1c(SCC(=O)Nc2ccccc2C)nc2sc(C)c(C)c2c1=O	ABCB6 inh MLPCN 73
COCCCNC(=O)C[C@H]1C[C@H](C(=O)N2CCCCC2)[C@@]2(C)c3[nH]c4ccc(Cl)cc4c3CCN2C1=O	Myeloid diff 2 active
CCN(CC(=O)Nc1c(F)cccc1F)C(=O)Cn1c(=O)cnc2ccccc21	none
O=C(Nc1cccc(C(=O)N2CCOCC2)c1)c1ccc([N+](=O)[O-])cc1	NRP1-CendR mod 19
O=C(Cn1ccc(NC(=O)OCc2ccccc2)nc1=O)NCCCn1ccnc1	NRP1-CendR mod 32.9
